Test [1] deals with T1, 17-beta-hydroxysteroid dehydrogenase type 3 (Rattus norvegicus) (UniProt O54939).
T1 sequence (whole entry): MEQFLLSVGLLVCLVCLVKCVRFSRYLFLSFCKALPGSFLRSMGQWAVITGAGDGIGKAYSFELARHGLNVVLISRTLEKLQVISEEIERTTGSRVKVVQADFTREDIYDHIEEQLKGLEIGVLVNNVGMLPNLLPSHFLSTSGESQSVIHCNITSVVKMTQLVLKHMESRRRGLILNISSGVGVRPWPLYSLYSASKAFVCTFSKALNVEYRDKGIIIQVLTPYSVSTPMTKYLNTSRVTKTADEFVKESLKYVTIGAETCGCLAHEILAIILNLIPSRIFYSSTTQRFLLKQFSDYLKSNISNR
Put plainly: Inhibition of 17beta-HSD3 in rat testes microsomes using [14C]-4-androstene-3,17-dione as substrate measured based on 18% of initial enzyme transformation at 1 uM after 2 hrs. The conditions noted are these: Testis. The gist of the method: (§1)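 Rat testis microsomes: homogenate in phosphate/sucrose/EDTA buffer pH 7.5 with protease inhibitors, spun 12,500g, then pellet from 100,000g, at 4 °C. Reaction 2 h at 37 °C in 50 mM sodium phosphate pH 7.4, 20% glycerol, 1 mM EDTA, with NADPH and [14C]-Δ4-dione (50 nM). Inhibitor in DMSO. [14C]-T and substrate identified against reference steroids and quantified. Percent transformation and percent inhibition calculated.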

The target of test [2] is T1, 17-beta-hydroxysteroid dehydrogenase type 3 (Rattus norvegicus). The test is described as follows: Ratio of delta4-dione IC50 to compound IC50 for 17beta-HSD3 in rat testes microsomes. As to conditions: Testis.
In test [3] the test system is LAPC4. Put plainly: Androgenic activity in human LAPC4 cells expressing androgen receptor assessed as induction of cell proliferation at 1 uM after 3 days by MTS assay relative to control. It counts as functional. The gist of the method: (§2)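 LAPC-4 (AR+) cells in RPMI-1640 with 5% dextran-coated charcoal-treated FBS to remove hormones. Triplicate cultures of 10,000 cells preincubated 24 h at 37 °C, 5% CO2. Compounds from 10^-2 M DMSO stock, diluted in medium, added for 3 days (final DMSO 0.05%; vehicle controls). Growth read by MTS. Androgenicity = % proliferation minus basal set at 100%.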
(In general: Formazan colour is commonly taken as a measure of viable cells.)

The target in test [4] is T1, 17-beta-hydroxysteroid dehydrogenase type 3 (Rattus norvegicus). The test is described as follows: Inhibition of 17beta-HSD3 in rat testes microsomes using [14C]-4-androstene-3,17-dione as substrate measured based on 18% of initial enzyme transformation at 0.01 uM after 2 hrs. As to conditions: Testis. In a few lines:
as §1

For test [5] the target is unchanged. The test is described as follows: Inhibition of 17beta-HSD3 in rat testes microsomes using [14C]-4-androstene-3,17-dione as substrate measured based on 18% of initial enzyme transformation at 0.1 uM after 2 hrs. The conditions noted are these: Testis. The gist of the method: as §1
In test [6] the target is T2, 17-beta-hydroxysteroid dehydrogenase type 3 (Homo sapiens) (UniProt P37058).
T2 sequence (whole entry): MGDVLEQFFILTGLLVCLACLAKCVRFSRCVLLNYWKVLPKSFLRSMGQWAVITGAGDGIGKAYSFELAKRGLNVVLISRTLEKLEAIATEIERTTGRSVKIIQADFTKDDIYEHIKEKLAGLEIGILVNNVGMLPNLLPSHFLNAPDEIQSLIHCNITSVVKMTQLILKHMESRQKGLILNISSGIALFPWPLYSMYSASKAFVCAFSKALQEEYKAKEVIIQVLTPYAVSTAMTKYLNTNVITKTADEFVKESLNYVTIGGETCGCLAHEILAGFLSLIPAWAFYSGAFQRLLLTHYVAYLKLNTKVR
The test is described as follows: Inhibition of 17beta-HSD3 (unknown origin) expressed in human LNCaP cells using [14C]-4-androstene-3,17-dione as substrate at 1 uM after 3 hrs. Format: cell-based. In a few lines: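 LNCaP cells stably transfected with 17β-HSD3, kept under hygromycin, which was omitted during assay. 15,000 cells/well grown 3 days in protocol medium, then given 15 nM [14C]-4-androstene-3,17-dione plus inhibitor in DMSO (final 0.05%) for 3 h. Steroids extracted from medium, separated by TLC and quantified. Percent inhibition of T formation calculated.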

For test [7], the system named is LAPC4. Put plainly: Androgenic activity in human LAPC4 cells expressing androgen receptor assessed as induction of cell proliferation at 0.1 uM after 3 days by MTS assay relative to control. It counts as functional. In a few lines:
as §2

Test [8] has as its target T3, 17-beta-hydroxysteroid dehydrogenase type 3 (Rattus norvegicus, UniProt O54939).
T3 sequence (O54939 whole entry): T1 sequence (whole entry)
Put plainly: Inhibition of 17beta-HSD3 in rat testes microsomes using [14C]-4-androstene-3,17-dione as substrate after 2 hrs. Set-up: species or system Testis. In a few lines:
as §1

Test [9] addresses T1, 17-beta-hydroxysteroid dehydrogenase type 3 (Rattus norvegicus). Put plainly: Inhibition of 17beta-HSD3 in rat testes microsomes using [14C]-4-androstene-3,17-dione as substrate measured based on 33% of initial enzyme transformation at 0.1 uM after 2 hrs. The conditions noted are these: Testis. In a few lines:
as §1

Test [10] shares this target. Put plainly: Inhibition of 17beta-HSD3 in rat testes microsomes using [14C]-4-androstene-3,17-dione as substrate measured based on 4% of initial enzyme transformation at 1 uM after 2 hrs. As to conditions: Testis. The gist of the method: as §1
Test [11] shares this target. The test is described as follows: Inhibition of 17beta-HSD3 in rat testes microsomes using [14C]-4-androstene-3,17-dione as substrate measured based on 33% of initial enzyme transformation at 10 uM after 2 hrs. As to conditions: Testis. The gist of the method: as §1
For test [12] the target is unchanged. The test is described as follows: Inhibition of 17beta-HSD3 in rat testes microsomes using [14C]-4-androstene-3,17-dione as substrate measured based on 33% of initial enzyme transformation at 1 uM after 2 hrs. As to conditions: Testis. The gist of the method:
as §1

Test [13] shares this target. Put plainly: Inhibition of 17beta-HSD3 in rat testes microsomes using [14C]-4-androstene-3,17-dione as substrate measured based on 4% of initial enzyme transformation at 10 uM after 2 hrs. The conditions noted are these: Testis. The gist of the method:
as §1

Test [14] has as its target T2, 17-beta-hydroxysteroid dehydrogenase type 3 (Homo sapiens). As to conditions: LNCaP, 0.5 uM.

For `C[C@]12CC[C@@]3(C[C@@H]1CC[C@@H]1[C@@H]2CC[C@]2(C)C(=O)CC[C@@H]12)CN(S(=O)(=O)c1ccc(C(F)(F)F)cc1)CC(=O)O3`, the inhibition in test [1] was 85.1%; in test [4], 32.9%; in [5], 48.6%; in [6] it was 10%. Further, the Ratio IC50 in test [2] was 6. In addition, the Activity in the test with LAPC4 [3] and with LAPC4 [7] was 0% in each case. The compound also came in with an IC50 in [8] of 28 nM.
In the case of `C[C@@H]1CN(S(=O)(=O)c2ccccc2C(F)(F)F)[C@@H](C)CN1C[C@@]1(O)CC[C@@]2(C)[C@@H](CC[C@@H]3[C@@H]2CC[C@]2(C)C(=O)CC[C@@H]32)C1`, the inhibition in test [9] was 89.4%; in [10] it was 96.4%; in test [11], 94%; in [12], 94.4%; in test [4] it was 32.4%; in [5], 43.7%. Besides, the inhibition in [13] was 97.1%; in test [14], 100%. For the same compound, the Activity in the test on LAPC4 [3] and in the test with LAPC4 [7] was 0% throughout. The IC50 in [8] is 13 nM.

By inhibition is commonly meant the change of the read-out against control, counted positive when it falls. A higher inhibition goes with strong suppression. By IC50 is commonly meant the midpoint of a concentration-inhibition curve. Read a high IC50 as weaker potency.

The values are drawn from ChEMBL document CHEMBL3603811, “Design, chemical synthesis and biological evaluation of 3-spiromorpholinone/3-spirocarbamate androsterone derivatives as inhibitors of 17β-hydroxysteroid dehydrogenase type 3” (Bioorg Med Chem, 2015).
